Assay results as given in paper PMC9519467 (Bioactive Materials, 2022).

How the values were obtained:
4T1 tumor-bearing mice [1] = assay: In vivo biodistribution after tail vein injection; design: species or system BALB/c mice; details: 1–24 h
Procedure, shortened: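 Female BALB/c mice (4–6 weeks, 18–20 g) received 5 × 10^5 4T1 cells subcutaneously in the right flank and were grouped once tumors reached about 100 mm3. Test compound (100 μL, 2.845 mg/mL in PBS) was injected into the tail vein; free P18 in 10% DMSO/PBS served as comparator. P18 fluorescence was imaged by IVIS under isoflurane at 1, 3, 6, 9, 12 and 24 h. Mean tumor-site intensity was computed, and excised organs and tumor were imaged at 24 h.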

4T1 tumor-bearing mice [2] = assay: In vivo photothermal effect; design: species or system BALB/c mice; details: 6 h after tail vein injection, 660 nm, 0.5 W/cm^2, 6 min
Procedure, shortened: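 The 4T1 model was female BALB/c mice with subcutaneous flank tumors, in two groups. One group got test compound i.v. (100 μL, 2.845 mg/mL in PBS); the comparator group got free P18 solution (100 μL) under the same conditions. Infrared thermal camera images and tumor temperature curves were recorded during irradiation.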

4T1 tumor-bearing mice [3] = assay: Tumor retention after intratumoral injection; type: in vivo, BALB/c mice; details: observed 6–120 h
Procedure, shortened: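 4T1 flank tumors were raised in female BALB/c mice, and test compound or free P18 solution (10 μL) was injected into the tumor. Fluorescence was imaged by IVIS under isoflurane at 6, 12, 24, 48, 72, 96 and 120 h, and tumor intensity was quantified. In a separate pair of groups, the MMP-2 inhibitor Ilomastat (8 mg/kg) was injected into the tumor 15 min before the test compound, compared with no inhibitor. Tumor fluorescence was imaged at serial time points.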

## Purpurin 18 [P18]
4T1 tumor-bearing mice [1]
  fluorescence signal at the tumor site: barely detectable
4T1 tumor-bearing mice [2]
  temperature of the tumor under laser irradiation: 41 °C
4T1 tumor-bearing mice [3]
  course of tumor fluorescence intensity post i.t. injection: decreased gradually until 120 h
